# Screens as filed in PubChem BioAssay.
# Sampled rows, rich in hits. Any-hit rate of the full collection: about 3.8%.
# hERG rescue: shields human hERG channel from block by proarrhythmic agents. activation (rescue from dofetilide block), less the hit threshold, % at 10 µM. 310,000 compounds, 0.51% hits. AID 1511. Q12809. CHO-hERG, FluxOR thallium flux, dofetilide IC70 present;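 active = activation above the mean of controls blocked by dofetilide plus 5 SD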;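 also: thallium influx through hERG after potassium depolarization seen as dye fluorescence rise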
# KCNK3 block: human KCNK3 channel inhibition, primary screen | CHO-KCNK3 thallium flux, FluxOR fluorescence; hits give low values | AID 602410 | O14649 | B-score at 10 µM | 340,000 compounds, 0.84% hits;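 active = B-score under library mean minus 4 SD, starting fluorescence ratio at most library mean plus 5 SD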;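 also: more negative B-score means stronger inhibition of thallium flux through KCNK3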
# Target sequence (O14649 whole entry, looked up): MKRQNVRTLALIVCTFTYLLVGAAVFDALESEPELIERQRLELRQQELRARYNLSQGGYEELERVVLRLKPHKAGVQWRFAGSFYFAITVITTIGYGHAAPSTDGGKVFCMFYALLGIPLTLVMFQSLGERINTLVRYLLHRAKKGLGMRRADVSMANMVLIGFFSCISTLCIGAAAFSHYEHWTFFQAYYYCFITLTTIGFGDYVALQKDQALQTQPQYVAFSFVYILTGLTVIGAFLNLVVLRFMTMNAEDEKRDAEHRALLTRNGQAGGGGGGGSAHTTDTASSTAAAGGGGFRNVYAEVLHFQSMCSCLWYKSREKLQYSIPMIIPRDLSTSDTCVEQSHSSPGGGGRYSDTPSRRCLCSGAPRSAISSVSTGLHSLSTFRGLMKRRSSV
# KCNQ1 inh: human KCNQ1 channel inhibition | CHO-K1 KCNQ1, FluxOR thallium flux fluorescence; hits give high values | B-score at 10 µM | 310,000 compounds, 1.3% hits | AID 2642;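 active = compounds whose thallium flux B-score, printed positive for inhibition, exceeds three library SD while starting fluorescence stays within three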;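 also: channel opened by potassium depolarization with thallium stimulus after 20 min compound exposure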
# KCNQ1 act: potentiates or activates the human KCNQ1 potassium channel; CHO-K1 KCNQ1, thallium flux FluxOR fluorescence; hits give high values; B-score at 10 µM; 310,000 compounds, 0.35% hits;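 active = fluorescence ratio B-score, a plate-corrected score, at least three library SD, with initial intensity B-score within 5 SD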
#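 System: CHO-K1 cells stably expressing KCNQ1 / Medium: assay buffer for compound exposure, DMSO matched across wells / Reagent: thallium- and potassium-containing depolarizing buffer / Compound: one concentration, matched DMSO / Incubation: 20 min compound pretreatment at room temperature / Measured by: kinetic FluxOR fluorescence, 10 s baseline plus 110 s post-stimulus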
# KCNK9 inh: blocks the human KCNK9 two-pore domain potassium channel | HEK293 KCNK9, FluxOR thallium flux fluorescence; hits give low values | Q9NPC2 | B-score at 10 µM | AID 488922 | 310,000 compounds, 1.2% hits;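 active = ratio B-score over 3 SD below the library mean, with starting fluorescence within 5 SD of its mean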;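 also: negative B-score means less thallium flux so channel inhibition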
# Kir21 inh: blocks the mouse Kir2.1 inward-rectifier potassium channel | HEK293-Kir2.1, FluxOR thallium flux fluorescence; hits give low values | P35561 | B-score at 10 µM | 310,000 compounds, 0.85% hits;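 active = fluorescence ratio B-score at or below minus 3 SD of library scores, with starting-brightness B-score within 2 SD, cut at about -4.2 in these data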;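 also: channel flux triggered by added potassium and thallium sulfate stimulus; B-score of peak minus minimum fluorescence over baseline after thallium stimulus; more negative B-score means stronger Kir2.1 block with less thallium influx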
# KCNK9 inh conf: confirmation of human KCNK9 potassium channel inhibitors | 4,900 compounds, 43% hits | HEK293 KCNK9 cells, FluxOR thallium flux fluorescence | shares compounds with KCNK9 inh | inhibition, % at 10 µM;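 active = thallium signal inhibited by more than 5 SD of the compound-free buffer control wells, on both duplicate plates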;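 also: 0% = assay buffer control wells without compound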
# Kir21 sel: selectivity of KCNK9 modulators against mouse Kir2.1. shares compounds with KCNK9 inh. inhibition, % at 10 µM. 4,900 compounds, 4% hits. Kir2.1 cells, FluxOR thallium flux fluorescence;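 active = thallium signal drop more than 5 SD beyond the mean of the no-compound control wells, seen in both duplicate plates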;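 also: signal is fluorescence rise after thallium addition divided by baseline fluorescence; plate controls were assay buffer only for no effect and full block by chlorpromazine control for full effect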
# HEK293 Tl ctr: non-induced cell nonspecific activity of KCNK9 modulators | inhibition, % at 10 µM | 4,900 compounds, 40% hits | shares compounds with KCNK9 inh | non-induced KCNK9-HEK293, FluxOR thallium flux;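 active = thallium signal drop beyond 5 SD of the untreated control mean, on both duplicate plates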;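 also: plate controls were buffer only IC0 wells for no effect and SID17386958 at its maximal inhibitory level for full effect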
# An asterisk follows results filed as active; i = inactive; · = no result shown.
SMILES,hERG rescue,KCNK3 block,KCNQ1 inh,KCNQ1 act,KCNK9 inh,Kir21 inh,KCNK9 inh conf,Kir21 sel,HEK293 Tl ctr
CCOC(=O)C1CC(CN2C(=O)c3ccccc3C2=O)OC1=O (stereo not given),·,i,·,·,·,·,·,·,·
Cc1ccc(S(=O)(=O)c2nc(-c3ccccc3)oc2N2CCC(C(N)=O)CC2)cc1,-1,i,i,i,i,-1.2,·,·,·
CC(C)COC(=O)NCCCOC(=O)Nc1ccccc1,-7,i,i,i,i,2.4,·,·,·
COc1ccc(/C=N/NC(=O)CNS(=O)(=O)c2ccc(C)cc2)cc1,-4,i,i,i,i,-0.77,·,·,·
O=[N+]([O-])c1ccc(/C=C/C2=NN(c3ccccc3)C(c3ccco3)C2)cc1 (stereo not given),·,i,·,·,·,·,·,·,·
Cc1ccc(C(=O)c2cc([N+](=O)[O-])ccc2N2CC(C)OC(C)C2)cc1 (stereo not given),-3,i,i,i,i,-0.14,·,·,·
Cn1c(N)c(C(=O)CSc2n[nH]c(-c3ccccc3)n2)c(=O)n(C)c1=O,·,i,·,·,·,·,·,·,·
COc1ccc(OC)c(C(=O)N(C[C@H]2CC[C@@H]([C@@H]3CC[C@H](CO)O3)O2)C(C(=O)NC(C)(C)C)c2ccc(-c3ccccc3)cc2)c1 (stereo not given in full),·,i,·,·,·,·,·,·,·
CCN(CC)c1ccc(/C=N/OCC(=O)N2CCCc3ccccc32)cc1,-11,i,i,i,i,-2.5,i,i,i
Cc1ccc(S(=O)(=O)NCCC2=CCCCC2)cc1,·,i,·,·,·,·,·,·,·
CC(C)(C)N(Cc1ccccc1)C(=O)c1ccc(Cl)cc1[N+](=O)[O-],-20,i,i,i,i,-0.01,i,i,i
Cc1nn(C)c(Cl)c1C(=O)NCC(=O)Nc1ccc(C(C)C)cc1,-5,i,i,i,i,2.2,·,·,·
O=C(COC(=O)/C(=C/c1cccs1)c1cccs1)NC(c1ccccc1)c1ccccc1,-10,i,i,i,-9.1*,-1.1,46%*,i,i
OC(CSc1c(Cl)cccc1Cl)CN1CCN(c2ccccc2F)CC1 (stereo not given),-26,i,i,i,i,-0.01,i,i,i
c1ccc(-c2nc(NCc3ccco3)c3oc4ccccc4c3n2)cc1,-18,i,i,i,-8.7*,-0.22,38%*,i,35%*
O=C(O)c1cc(-c2ccc(/C=N/N3C(=O)C4C5C=CC(C6CC56)C4C3=O)o2)ccc1Cl (stereo not given),-9,i,i,i,i,2.6,·,·,·
Cc1cc(C)c2c(N)c(C(=O)c3ccc(Cl)cc3)sc2n1,-3,i,i,i,i,-2,·,·,·
COc1ccccc1/C=C/C=N/N1CCN(Cc2ccc(Cl)cc2)CC1,-13,i,i,i,i,0.01,i,i,i
CN(CC(=O)Nc1ccccc1Br)CC(=O)Nc1ccccc1-c1ccccc1,·,i,·,·,·,·,·,·,·
Cn1c2c(c(=O)n(C)c1=O)C(c1ccc(Cl)cc1)C(C#N)=C(N)O2 (stereo not given),-7,i,i,i,i,-0.85,·,·,·
CCOc1ccc(C(=O)COC(=O)c2c(-c3ccccc3)noc2C)cc1,-15,i,i,i,i,-1.1,·,·,·
CC(C)(C)OC(=O)C[C@H]1C/C=C\C[C@@H](CC(=O)NCCO)C(=O)N[C@H](C(C)(C)C)COC1=O,·,i,·,·,·,·,·,·,·
CC1(C)C(=O)Nc2ccccc2N1C(=O)COC(=O)c1cccnc1Cl,·,i,·,·,·,·,·,·,·
O=C(NOCc1ccccc1)c1coc(-c2ccccc2)n1,·,i,·,·,·,·,·,·,·
COC(=O)c1cccc(NC(=S)N2CCN(c3ccccc3F)CC2)c1,-4,i,i,i,i,-0.32,·,·,·
SMILES,hERG rescue,KCNK3 block,KCNQ1 inh,KCNQ1 act,KCNK9 inh,Kir21 inh,KCNK9 inh conf,Kir21 sel,HEK293 Tl ctr
CCOc1nc(C)cc(C)c1S(=O)(=O)c1cccc(C)c1,-11,·,i,i,i,-4,·,·,·
Cc1ccc(C2=NN(S(=O)(=O)c3ccccc3)C(c3ccco3)C2)cc1 (stereo not given),·,i,·,·,·,·,·,·,·
COc1ccc(CN2CCc3c([nH]c4ccccc34)C2)c(OC)c1C,-15,i,i,i,i,-2.9,·,·,·
c1coc(C2Nc3cccc4cccc(c34)N2)c1,-12,·,i,i,i,0.39,·,·,·
O=[N+]([O-])c1cc(S(=O)(=O)C(F)(F)F)ccc1N1CCN(c2ccccc2)CC1,-2,i,i,i,-8.3*,0.04,i,i,35%*
COc1ccccc1OCc1ccc(C(=O)Nc2ccccc2F)cc1,-3,i,i,i,i,-1.2,·,·,·
Cc1ccc(C(=O)COC(=O)CSc2cccc3cccnc23)c(C)c1,-8,i,i,i,i,0.55,i,i,i
COCCN1C(=O)/C(=C/c2ccc(Oc3ccc([N+](=O)[O-])cn3)c(OC)c2)SC1=Nc1ccccc1,-7,i,i,i,i,1.6,i,i,i
Cc1cccc(NC(=O)CN2CCc3cc4c(cc3C2C)OCCCO4)c1 (stereo not given),-13,i,i,i,i,0.81,i,i,i
CCCN1C(=O)c2ccccc2NC1c1ccc(Cl)c(Cl)c1 (stereo not given),-5,i,i,i,i,-1.1,·,·,·
Cc1ccc(SCCN2CCC(NC(=O)OCc3ccccc3)CCC2=O)cc1 (stereo not given),-12,i,i,i,i,-1.7,i,i,i
N#CC(c1ccccc1)C1CCN(Cc2ccccc2)CC1 (stereo not given),-8,i,i,i,i,-5.2*,i,i,i
Cc1ccc(Oc2nnc(-c3ccc(C)cc3)c3ccccc23)cc1,-6,i,i,i,i,-0.47,·,·,·
COc1ccc(C2=NN(C(=O)c3ccccc3)C(c3cccc([N+](=O)[O-])c3)C2)cc1 (stereo not given),-8,i,i,i,-18*,-0.79,54%*,i,28%*
Cc1cc2c(=O)n(CC(=O)N3CCN(c4ccccc4)CC3)cnc2s1,·,i,·,·,·,·,·,·,·
CC(C1CC2CCC1C2)n1c(-c2ccco2)n[nH]c1=S (stereo not given),-4,i,i,i,-15*,-5.5*,62%*,i,i
Cc1ccc(CCC2C3=C(CCCC3=O)OC3=C2C(=O)CCC3)cc1,-3,i,i,i,i,-1.1,·,·,·
